A short description of series [1]: Selectivity ratio of CC50 for MDCK cells to EC50 for Influenza A virus (A/WSN/33). The class given is toxicity. The conditions noted are these: dog, read-out: Ratio CC50/EC50. The method, boiled down:
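SI is calculated as CC50 (MDCK, 72 h MTT) divided by EC50 (72 h crystal-violet CPE assay in MDCK).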

Series [2] has as its system Influenza A virus. The series can be described thus: Antiviral activity against Influenza A virus (A/WSN/33) infected in MDCK cells assessed as reduction in virus-induced cytopathic effect after 72 hrs by crystal violet-staining based assay. In kind it is functional, organism-based. The conditions noted are these: A/WSN/1933(H1N1). In outline:
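Cells seeded at 2 × 10^4/well in E10 (DMEM, 10% FBS), 16–24 h at 37 °C/5% CO2, washed with DPBS, then infected at nine-fold TCID50 with or without serial compound concentrations. Influenza is run in MDCK and enterovirus/rhinovirus in RD. Incubated 72 h, fixed in 4% paraformaldehyde, stained with 0.1% crystal violet, and read for cell density. EC50 = 50% CPE inhibition by Reed–Muench; mean ± S.D. of at least three runs.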

Series [3] is described as follows: Cytotoxicity against MDCK cells assessed as cell death after 72 hrs by MTT assay. In kind it is cell-based, Canis lupus familiaris. The note with it: dog. The method, boiled down:
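MDCK or RD cells at 2 × 10^4/well in E10, overnight at 37 °C/5% CO2, DPBS wash, then exposed to graded compound concentrations for 72 h. MTT added for 3 h, formazan dissolved in DMSO, absorbance read at 570 nm. CC50 (50% cell death) by Reed–Muench.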

The test system of series [4] is Influenza A virus. The series can be described thus: Inhibition of viral protein sub-cellular distribution in Influenza A virus (A/WSN/33) infected in MDCK cells assessed as reduction in M1 protein distribution to cytoplasm at 10 nM measured after 9 hrs post infection by IF-staining based microscopy. The class given is functional, organism-based. The note with it: A/WSN/1933(H1N1). The method, boiled down: (§1)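 MDCK cells grown on coverslips (2 × 10^5/well, 16 h), infected at MOI 0.1 for 1 h, washed, then kept in E0 with test compound (1 or 10 μM) or LMB 10 nM; DMSO 0.05% as mock. Fixed at 9 h pi in 4% paraformaldehyde and immunostained for M1, NP, NS2 or PA (1:50), with Hoechst nuclear stain. Viewed by confocal microscopy at 63×. NP nuclear/cytoplasmic intensity ratio quantified; three independent experiments.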

For series [5], the system named is Influenza A virus. The series can be described thus: Antiviral activity against Influenza A virus (A/WSN/33) infected in MDCK cells assessed as reduction in NS2 protein distribution to cytoplasm at 10 nM measured after 9 hrs post infection by IF-staining based microscopy. The class given is functional, organism-based. The conditions noted are these: A/WSN/1933(H1N1). In outline: as §1

Series [6] concerns Influenza A virus. The series can be described thus: Inhibition of viral protein sub-cellular distribution in Influenza A virus (A/WSN/33) infected in MDCK cells assessed as reduction in PA protein distribution to cytoplasm at 10 nM measured after 9 hrs post infection by IF-staining based microscopy. The class given is functional, organism-based. The conditions noted are these: A/WSN/1933(H1N1). In outline: as §1

For series [7], the system named is Influenza A virus. Description: Inhibition of viral protein sub-cellular distribution in Influenza A virus (A/WSN/33) infected in MDCK cells assessed as reduction in NS2 protein distribution to cytoplasm at 10 nM measured after 9 hrs post infection by IF-staining based microscopy. In kind it is functional, organism-based. The conditions noted are these: A/WSN/1933(H1N1). The method, boiled down:
as §1

The test system of series [8] is Influenza A virus. Description: Antiviral activity against Influenza A virus (A/WSN/33) infected in MDCK cells assessed as reduction in M1 protein distribution to cytoplasm at 10 nM measured after 9 hrs post infection by IF-staining based microscopy. The class given is functional, organism-based. The conditions noted are these: A/WSN/1933(H1N1). In outline:
as §1

Series [9] deals with Influenza A virus. Description: Antiviral activity against Influenza A virus (A/WSN/33) infected in MDCK cells assessed as reduction in PA protein distribution to cytoplasm at 10 nM measured after 9 hrs post infection by IF-staining based microscopy. The conditions noted are these: A/WSN/1933(H1N1). In kind it is functional, organism-based. The method, boiled down: as §1
For series [10], the system named is Influenza A virus. Description: Antiviral activity against Influenza A virus (A/WSN/33) infected in MDCK cells assessed as reduction in NP protein distribution to cytoplasm at 10 nM measured after 9 hrs post infection by IF-staining based microscopy. The note with it: A/WSN/1933(H1N1). In kind it is functional, organism-based. In outline: as §1
Series [11] relates to MDCK. Description: Inhibition of CRM1 in MDCK cells infected with Influenza A virus (A/WSN/33) assessed as reduction in CRM1-mediated viral protein nuclear export by measuring reduction in NP protein distribution to cytoplasm at 10 nM measured after 9 hrs post infection by IF-staining based microscopy. In kind it is cell-based. The note with it: Canis lupus familiaris. The method, boiled down: as §1

pEC50: −log10 of the molar value. Active and inactive are the calls of the source. The calls are words filed in the database; no cut-off is given here.

With `C=C(CC(=O)Nc1cc(Cl)ccc1F)C(=O)Nc1cc(Cl)ccc1F`, the selectivity ratio in [1] was 111. Also, in series [2], the pEC50 (in general, −log10 of the EC50, conventionally taken in molar units) is 6.74. The CC50 – broadly, the concentration giving 50% cytotoxicity – at 72 h in series [3] came to 19.9 µM.
Take `C=C(CC(=O)Nc1ccc(Br)cc1Br)C(=O)Nc1ccc(Br)cc1Br`: the selectivity ratio in [1] was over 2. In addition, in series [2], the pEC50 was 4.38. For the same compound, the CC50 at 72 h in [3] was over 110 µM.
Taken in the same sequence, the figures for `C=C(CC(=O)Nc1cc(OC)ccc1F)C(=O)Nc1cc(OC)ccc1F` were over 229, 6.32 and over 110 µM.
Consider `C=C(CC(=O)Nc1cc(C(F)(F)F)ccc1F)C(=O)O`, for which the pEC50 in series [2] was under 4.30. Also, the CC50 at 72 h in series [3] was over 110 µM.
On the same counts, the results for `C=C(CC(=O)NCc1ccc(F)cc1F)C(=O)NCc1ccc(F)cc1F` are under 4.30 and over 110 µM.
For `O=C(/C=C\n1cnc(-c2cc(C(F)(F)F)cc(C(F)(F)F)c2)n1)NNc1ccccn1` [VERDINEXOR], the selectivity ratio in series [1] is 9.69. Moreover, the pEC50 in series [2] is 5.48. The CC50 at 72 h in series [3] was determined as 31.8 µM.
As for `C=C(CC(=O)Nc1ccc(F)cc1C(F)(F)F)C(=O)Nc1ccc(F)cc1C(F)(F)F`, the negative logarithm of the EC50 (pEC50) in series [2] is under 4.30. Also, the CC50 at 72 h in series [3] was over 110 µM.
As for `C=C(CC(=O)Nc1cc(F)ccc1C(F)(F)F)C(=O)O`, the negative-log EC50 (pEC50) in series [2] was under 4.30. Moreover, the CC50 at 72 h in series [3] is over 110 µM.
Taken in the same sequence, the figures for `C=C(CC(=O)Nc1cccc(C(F)(F)F)c1)C(=O)O` were under 4.30 and over 110 µM.
In the case of `C=C(CC(=O)Nc1cc(C(F)(F)F)ccc1F)C(=O)Nc1cc(C(F)(F)F)ccc1F`, in series [1], the selectivity ratio is 136. Further, the pEC50 in series [2] is 6.96. Besides, the CC50 at 72 h in series [3] is 15 µM.
On to `C=C(CC(=O)Nc1ccc(C(F)(F)F)cc1F)C(=O)O`, for which, in series [2], the pEC50 was under 4.30. Besides, in series [3], the CC50 at 72 h is over 110 µM.
Turning to `C=C(CC(=O)Nc1ccc(Cl)cc1F)C(=O)Nc1ccc(Cl)cc1F`, the selectivity ratio in series [1] was over 164. Further, in series [2], the negative logarithm of the EC50 (pEC50) is 6.17. The CC50 at 72 h in [3] is over 110 µM.
For `C=C(CC(=O)NCc1cc(F)ccc1F)C(=O)NCc1cc(F)ccc1F`, the pEC50 in [2] was under 4.30. Also, the CC50 at 72 h in [3] was over 110 µM.
For `C=C(CC(=O)Nc1ccc(F)cc1C(F)(F)F)C(=O)O`, the pEC50 in series [2] was under 4.30. Also, the CC50 at 72 h in series [3] was over 110 µM.
Taken in the same sequence, the figures for `C=C(CC(=O)Nc1cc(F)ccc1F)C(=O)O` were under 4.30 and over 110 µM.
On to `C=C(CC(=O)Nc1cc(F)ccc1F)C(=O)Nc1cc(F)ccc1F`, for which, in [1], the selectivity ratio stood at 26. In addition, in [2], the pEC50 was 5.90. Further, in [3], the CC50 at 72 h came to 32.8 µM.
For `C=C(CC(=O)Nc1ccc(Br)cc1F)C(=O)Nc1ccc(Br)cc1F`, the selectivity ratio in series [1] was over 111. Besides, the pEC50 in series [2] was 6.00. Moreover, the CC50 at 72 h in series [3] is over 110 µM.
Consider `C=C(CC(=O)Nc1ccccc1C(F)(F)F)C(=O)Nc1ccccc1C(F)(F)F`, for which the pEC50 in series [2] was under 4.30. Besides, in series [3], the CC50 at 72 h was over 110 µM.
For the compound `C=C(CC(=O)Nc1ccc(F)cc1Br)C(=O)Nc1ccc(F)cc1Br`, in series [1], the selectivity ratio was over 42. The pEC50 in series [2] is 5.59. Further, the CC50 at 72 h in series [3] is over 110 µM.
Consider `C=C(CC(=O)Nc1ccccc1C(F)(F)F)C(=O)O`, for which the negative logarithm of the EC50 (pEC50) in series [2] is under 4.30. Further, in [3], the CC50 at 72 h was over 110 µM.
As to `C=C(CC(=O)Nc1ccc(OC)cc1F)C(=O)Nc1ccc(OC)cc1F`, the selectivity ratio in series [1] was over 3. The pEC50 in series [2] is 4.51. Moreover, in [3], the CC50 at 72 h was over 110 µM.
With `C=C(CC(=O)Nc1ccc(F)cc1F)C(=O)O`, the pEC50 in [2] is under 4.30. In addition, in series [3], the CC50 at 72 h was over 110 µM.
In the case of `C=C(CC(=O)Nc1cc(Cl)ccc1F)C(=O)O`, the pEC50 in [2] is under 4.30. In series [3], the CC50 at 72 h was over 110 µM.
For the compound `CCC(=C/[C@H](C)C/C=C/C(C)=C/[C@@H](C)C(=O)[C@@H](C)[C@H](O)[C@@H](C)C/C(C)=C/C(=O)O)/C=C/[C@@H]1OC(=O)C=C[C@@H]1C` [LEPTOMYCIN B], the inhibition result in [4], in series [6] and in series [7] was “inactive” in each case. Moreover, the result in series [5], in series [8] and in [9] was inactive. The selectivity ratio in series [1] was over 4. In addition, the pEC50 in series [2] is 6.74. Also, the CC50 at 72 h in series [3] was over 0.88 µM. In addition, the outcome in series [10] was Active. The inhibition entry in series [11] is “Active”.
Turning to `C=C(CC(=O)Nc1ccc(Cl)cc1F)C(=O)O`, in [2], the pEC50 is under 4.30. For the same compound, the half-maximal cytotoxic concentration (CC50) at 72 h in series [3] was over 110 µM.

For the origin of these results see ChEMBL document CHEMBL4316597, “Design, Synthesis, and Biological Evaluation of Itaconic Acid Derivatives as Potential Anti-Influenza Agents” (J Med Chem, 2019).
